Measured values as given in ChEMBL document CHEMBL3120154, “2-[N-Alkyl(R-phenyl)-aminomethyl]-3-phenyl-7-trifluoromethylquinoxalines as anticancer agents inhibitors of folate enzymes” (Eur J Med Chem, 2014).

How the values were obtained:
Type in all cases: functional
NCI-H23 = assay: Cytotoxicity against human NCI-H23 cells at 10^-6 M after 48 hrs by SRB assay; settings: NCI-H23, 48 h, read-out: GI
Outline: (§1)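 Run in the NCI 60-cell-line screen after a three-line prescreen. Cells got a 48 h drug exposure; viability/growth was estimated with the sulforhodamine B protein assay. Growth inhibition (I%) was recorded at 100, 10, 1, 0.1 and 0.01 micromolar. Percent growth is relative to untreated control cells, and negative values indicate cell kill.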

RXF 393 = assay: Cytotoxicity against human RXF393 cells at 10^-6 M after 48 hrs by SRB assay; settings: RXF 393, 48 h, read-out: GI
Outline: (§2)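 Second-stage screen in the 60-cell-line human tumor panel at NCI, over a 5-log range (100, 10, 1, 0.1, 0.01 micromolar). Cells were exposed to drug for 48 h and growth was estimated with a sulforhodamine B protein stain. The value is percent growth inhibition at each concentration.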

UACC-62 = assay: Cytotoxicity against human UACC62 cells at 10^-6 M after 48 hrs by SRB assay; settings: UACC-62, 48 h, read-out: GI
A498 = assay: Cytotoxicity against human A498 cells at 10^-6 M after 48 hrs by SRB assay; settings: A498, 48 h, read-out: GI
Outline: (§3)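 Run by NCI on its 60-line human tumor cell panel, after a three-cell-line prescreen. Cells were exposed to drug for 48 h over a 5-log range: 100, 10, 1, 0.1 and 0.01 micromolar. Growth was estimated by sulforhodamine B (SRB) protein staining. Percent growth inhibition (I%) was recorded at each concentration relative to untreated control cells.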

[1] = Cytotoxicity against human OVCAR4 cells at 10^-6 M after 48 hrs by SRB assay; settings: OVCAR-4, 48 h, read-out: GI; outline: as §2
SF-539 = assay: Cytotoxicity against human SF539 cells at 10^-5 M after 48 hrs by SRB assay; settings: SF-539, 48 h, read-out: GI; outline: as §2
OVCAR-3 = assay: Cytotoxicity against human OVCAR3 cells at 10^-5 M after 48 hrs by SRB assay; settings: OVCAR-3, 48 h, read-out: GI; outline: as §1
CAKI-1 = assay: Cytotoxicity against human Caki1 cells at 10^-5 M after 48 hrs by SRB assay; settings: CAKI-1, 48 h, read-out: GI; outline: as §3
HOP-92 = assay: Cytotoxicity against human HOP92 cells at 10^-5 M after 48 hrs by SRB assay; settings: HOP-92, 48 h, read-out: GI; outline: as §3
MDA-MB-435 = assay: Cytotoxicity against human MDA-MB-435 cells at 10^-5 M after 48 hrs by SRB assay; settings: MDA-MB-435, 48 h, read-out: GI; outline: as §1
HCT-15 [2] = assay: Cytotoxicity against human HCT15 cells at 10^-5 M after 48 hrs by SRB assay; settings: HCT-15, 48 h, read-out: GI; outline: as §3
HOP-62 = assay: Cytotoxicity against human HOP62 cells at 10^-5 M after 48 hrs by SRB assay; settings: HOP-62, 48 h, read-out: GI; outline: as §3
786-0 [3] = assay: Cytotoxicity against human 786-0 cells at 10^-6 M after 48 hrs by SRB assay; settings: 786-0, 48 h, read-out: GI; outline: as §3
A549 = assay: Cytotoxicity against human A549 cells at 10^-6 M after 48 hrs by SRB assay; settings: A549, 48 h, read-out: GI; outline: as §3
786-0 [4] = assay: Cytotoxicity against human 786-0 cells at 10^-5 M after 48 hrs by SRB assay; settings: 786-0, 48 h, read-out: GI; outline: as §3
MOLT-4 = assay: Cytotoxicity against human MOLT4 cells at 10^-6 M after 48 hrs by SRB assay; settings: MOLT-4, 48 h, read-out: GI; outline: as §1
[5] = Cytotoxicity against human EKVX cells at 10^-5 M after 48 hrs by SRB assay; settings: read-out: GI; outline: as §3
HT-29 [6] = assay: Cytotoxicity against human HT-29 cells at 10^-6 M after 48 hrs by SRB assay; settings: HT-29, 48 h, read-out: GI; outline: as §3
MCF7 = assay: Cytotoxicity against human MCF7 cells at 10^-6 M after 48 hrs by SRB assay; settings: MCF7, 48 h, read-out: GI; outline: as §1
NCI/ADR-RES = assay: Cytotoxicity against human NCI/ADR-RES cells at 10^-5 M after 48 hrs by SRB assay; settings: read-out: GI; outline: as §1
HT-29 [7] = assay: Cytotoxicity against human HT-29 cells at 10^-5 M after 48 hrs by SRB assay; settings: HT-29, 48 h, read-out: GI; outline: as §3
RPMI-8226 [8] = assay: Cytotoxicity against human RPMI8226 cells at 10^-5 M after 48 hrs by SRB assay; settings: RPMI-8226, 48 h, read-out: GI; outline: as §2
[9] = Cytotoxicity against human OVCAR4 cells at 10^-5 M after 48 hrs by SRB assay; settings: OVCAR-4, 48 h, read-out: GI; outline: as §2
CCRF-CEM = assay: Cytotoxicity against human CCRF-CEM cells at 10^-5 M after 48 hrs by SRB assay; settings: read-out: GI; outline: as §3
OVCAR-8 [10] = assay: Cytotoxicity against human OVCAR8 cells at 10^-6 M after 48 hrs by SRB assay; settings: OVCAR-8, 48 h, read-out: GI; outline: as §2
SF-268 = assay: Cytotoxicity against human SF268 cells at 10^-6 M after 48 hrs by SRB assay; settings: SF-268, 48 h, read-out: GI; outline: as §2
OVCAR-8 [11] = assay: Cytotoxicity against human OVCAR8 cells at 10^-5 M after 48 hrs by SRB assay; settings: OVCAR-8, 48 h, read-out: GI; outline: as §2
HCT-15 [12] = assay: Cytotoxicity against human HCT15 cells at 10^-6 M after 48 hrs by SRB assay; settings: HCT-15, 48 h, read-out: GI; outline: as §3
RPMI-8226 [13] = assay: Cytotoxicity against human RPMI8226 cells at 10^-6 M after 48 hrs by SRB assay; settings: RPMI-8226, 48 h, read-out: GI; outline: as §2
[14] = Cytotoxicity against human EKVX cells at 10^-6 M after 48 hrs by SRB assay; settings: read-out: GI; outline: as §3
SK-MEL-5 = assay: Cytotoxicity against human SK-MEL-5 cells at 10^-5 M after 48 hrs by SRB assay; settings: SK-MEL-5, 48 h, read-out: GI; outline: as §2
T47D = assay: Cytotoxicity against human T47D cells at 10^-6 M after 48 hrs by SRB assay; settings: read-out: GI
NCI-H226 = assay: Cytotoxicity against human NCI-H226 cells at 10^-6 M after 48 hrs by SRB assay; settings: NCI-H226, 48 h, read-out: GI; outline: as §1
[15] = Cytotoxicity against human UACC257 cells at 10^-6 M after 48 hrs by SRB assay; settings: UACC-257, 48 h, read-out: GI
HCT-116 = assay: Cytotoxicity against human HCT116 cells at 10^-6 M after 48 hrs by SRB assay; settings: HCT-116, 48 h, read-out: GI; outline: as §3
KM12 = assay: Cytotoxicity against human KM12 cells at 10^-5 M after 48 hrs by SRB assay; settings: KM12, 48 h, read-out: GI; outline: as §1
SF-295 = assay: Cytotoxicity against human SF295 cells at 10^-6 M after 48 hrs by SRB assay; settings: SF-295, 48 h, read-out: GI; outline: as §2
TK-10 = assay: Cytotoxicity against human TK10 cells at 10^-6 M after 48 hrs by SRB assay; settings: TK-10, 48 h, read-out: GI

| Compound | inhibition of growth at 1 µM (NCI-H23) | inhibition of growth at 1 µM (RXF 393) | inhibition of growth at 1 µM (UACC-62) | inhibition of growth at 1 µM (A498) | inhibition of growth at 1 µM [1] | inhibition of growth at 10 µM (SF-539) | inhibition of growth at 10 µM (OVCAR-3) | inhibition of growth at 10 µM (CAKI-1) | inhibition of growth at 10 µM (HOP-92) | inhibition of growth at 10 µM (MDA-MB-435) | inhibition of growth at 10 µM (HCT-15 [2]) | inhibition of growth at 10 µM (HOP-62) | inhibition of growth at 1 µM (786-0 [3]) | inhibition of growth at 1 µM (A549) | inhibition of growth at 10 µM (786-0 [4]) | inhibition of growth at 1 µM (MOLT-4) | inhibition of growth at 10 µM [5] | inhibition of growth at 1 µM (HT-29 [6]) | inhibition of growth at 1 µM (MCF7) | inhibition of growth at 10 µM (NCI/ADR-RES) | further results |
| --- | --- | --- | --- | --- | --- | --- | --- | --- | --- | --- | --- | --- | --- | --- | --- | --- | --- | --- | --- | --- | --- |
| C#CCN(Cc1nc2cc(C(F)(F)F)ccc2nc1-c1ccccc1)c1ccc(C)cc1 | < 40% | < 40% | < 40% | < 40% | < 40% | 49% | 125% | 82% | < 40% | 147% | 110% | 71% | < 40% | 45% | 70% | 67% | < 40% | < 40% | 64% | 113% | inhibition of growth at 10 µM (HT-29 [7]): 99%; inhibition of growth at 10 µM (RPMI-8226 [8]): < 40%; inhibition of growth at 10 µM [9]: 63%; inhibition of growth at 10 µM (CCRF-CEM): < 40%; inhibition of growth at 1 µM (OVCAR-8 [10]): < 40%; inhibition of growth at 1 µM (SF-268): < 40%; inhibition of growth at 10 µM (OVCAR-8 [11]): 62%; inhibition of growth at 1 µM (HCT-15 [12]): 63%; inhibition of growth at 1 µM (RPMI-8226 [13]): < 40%; inhibition of growth at 1 µM [14]: < 40%; inhibition of growth at 10 µM (SK-MEL-5): 99%; inhibition of growth at 1 µM (T47D): 90%; inhibition of growth at 1 µM (NCI-H226): < 40%; inhibition of growth at 1 µM [15]: < 40%; inhibition of growth at 1 µM (HCT-116): 66%; inhibition of growth at 10 µM (KM12): 137%; inhibition of growth at 1 µM (SF-295): 56%; inhibition of growth at 1 µM (TK-10): < 40% |
| CCN(Cc1nc2cc(C(F)(F)F)ccc2nc1-c1ccccc1)c1ccc(OC)c(OC)c1 | 14% | 57% | < 40% | 26% | < 40% | 18% | 31% | 29% | 21% | 14% | 17% | 18% | < 40% | 56% | 15% | < 40% | 23% | < 40% | < 40% | 21% | inhibition of growth at 10 µM (HT-29 [7]): 40%; inhibition of growth at 10 µM (RPMI-8226 [8]): 97%; inhibition of growth at 10 µM [9]: < 40%; inhibition of growth at 10 µM (CCRF-CEM): 70%; inhibition of growth at 1 µM (OVCAR-8 [10]): 45%; inhibition of growth at 1 µM (SF-268): < 40%; inhibition of growth at 10 µM (OVCAR-8 [11]): 72%; inhibition of growth at 1 µM (HCT-15 [12]): < 40%; inhibition of growth at 1 µM (RPMI-8226 [13]): < 40%; inhibition of growth at 1 µM [14]: < 40%; inhibition of growth at 10 µM (SK-MEL-5): 17%; inhibition of growth at 1 µM (T47D): < 40%; inhibition of growth at 1 µM (NCI-H226): 17%; inhibition of growth at 1 µM [15]: 104%; inhibition of growth at 1 µM (HCT-116): 12%; inhibition of growth at 10 µM (KM12): < 40%; inhibition of growth at 1 µM (SF-295): < 40%; inhibition of growth at 1 µM (TK-10): < 40% |
